Assay outcomes (PubChem)
Mdm2-MdmX inh: inhibitors of human Mdm2-MdmX association, primary screen, cell-based, luminescence, split luciferase, SaOS-2, uHTS; inhibition, % at 8 µM; SaOS-2 split-luciferase Mdm2/MdmX complementation; Protein Mdm4 (Homo sapiens) + E3 ubiquitin-protein ligase Mdm2 (Homo sapiens), …; 330,000 compounds, 3% hits;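 active = inhibition of at least 50% at 8 µM in the primary screen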
Target sequence (O15151 whole entry, looked up): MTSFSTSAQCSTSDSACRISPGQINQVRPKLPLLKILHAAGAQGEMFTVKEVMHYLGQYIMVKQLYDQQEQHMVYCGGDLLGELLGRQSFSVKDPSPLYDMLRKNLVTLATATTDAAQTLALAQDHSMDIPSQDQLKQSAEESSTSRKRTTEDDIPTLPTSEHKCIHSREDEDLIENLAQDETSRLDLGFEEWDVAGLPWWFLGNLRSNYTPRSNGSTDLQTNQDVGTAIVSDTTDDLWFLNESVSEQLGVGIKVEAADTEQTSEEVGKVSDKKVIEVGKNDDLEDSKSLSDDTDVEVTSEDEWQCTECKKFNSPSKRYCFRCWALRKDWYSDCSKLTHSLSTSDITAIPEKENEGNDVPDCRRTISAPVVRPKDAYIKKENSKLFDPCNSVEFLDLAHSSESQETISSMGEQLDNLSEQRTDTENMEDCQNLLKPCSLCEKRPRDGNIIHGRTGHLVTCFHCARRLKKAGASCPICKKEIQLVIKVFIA
Target sequence (Q00987 whole entry, looked up): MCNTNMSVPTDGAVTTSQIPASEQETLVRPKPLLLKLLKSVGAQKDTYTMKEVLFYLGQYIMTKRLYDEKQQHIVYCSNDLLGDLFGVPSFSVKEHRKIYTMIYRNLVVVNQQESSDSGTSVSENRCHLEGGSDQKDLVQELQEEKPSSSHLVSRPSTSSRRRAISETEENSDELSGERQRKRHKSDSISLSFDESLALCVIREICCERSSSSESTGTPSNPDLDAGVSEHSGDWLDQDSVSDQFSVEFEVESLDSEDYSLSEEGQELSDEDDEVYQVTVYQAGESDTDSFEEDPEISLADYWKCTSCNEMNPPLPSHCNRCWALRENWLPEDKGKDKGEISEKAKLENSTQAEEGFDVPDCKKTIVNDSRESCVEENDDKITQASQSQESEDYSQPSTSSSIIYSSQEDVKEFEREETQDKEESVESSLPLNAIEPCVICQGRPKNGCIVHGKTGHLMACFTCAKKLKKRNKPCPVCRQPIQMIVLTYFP
CSC inhib: cancer stem cell viability inhibitors, primary screen, luminescence; cancer stem cell-like cells viability; inhibition, % at 7.5 µM; 300,000 compounds, 1.1% hits; AID 2717, 2010; in the data active = inhibition above about 75%; inconclusive = no clear call, values can overlap the other calls; tested in HMLE shEcad cells
T cruzi inh: inhibitors of intracellular T. cruzi growth, primary screen, luminescence, NIH3T3 host cells | inhibition, % (concentration not given with the values) | T. cruzi beta-gal in NIH3T3, 90 h | 300,000 compounds, 1.4% hits;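 active = mean inhibition across valid replicates above about 55%, limit read from the data; inconclusive = mean below that limit but half or more replicates reach it; inactive = mean below it, under half of replicates reach it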;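 also: signal also drops with host cell toxicity which is not excluded here; 0% = plate median of DMSO wells and 100% = zero luminescence signal; higher percent means less beta-gal luminescence so fewer parasites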
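Read-out: Parasite load inhibition, % | Test system: Mouse NIH/3T3 fibroblasts infected with β-gal-expressing T. cruzi Tulahuen C4 | Amount: 5,000 cells/well | Medium: DMEM, 2% fetal bovine serum | Signal: GalScreen β-gal luminescence, detergent lysis, 60 min | Timing: 3 h attach, ≥90 h co-culture | Also added: Tulahuen C4 trypomastigotes, 5000/well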
Beta apoptosis: inhibitors of cytokine-induced beta cell apoptosis, primary screen, luminescence; protection from apoptosis, % (test concentration not listed); INS-1E cytokine-induced death, ATP luminescence, 48 h; percent of positive-control rescue, neutral wells zero; AID 435005, 2010; 300,000 compounds, 0.8% hits;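 active = Every replicate reaches about 75%, or at least half do and their mean reaches it too, limit read from the data; inconclusive = At least half of replicates reach the limit but their mean does not; inactive = Under half of replicates reach the limit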;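 also: 0% = cytokine-treated negative control wells and 100% = positive control rescue; higher means more ATP so stronger rescue from cytokine killing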
SKKanGAS inh: S. pyogenes SKKanGAS growth inhibitors in kanamycin, primary screen, streptokinase expression inhibitor project, SKKanGAS strain, BacTiter-Glo luminescence; 6 h; inhibition, % at 7.5 µM; 300,000 compounds, 1.3% hits; AID 1662, 2009;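 active = mean replicate score, as percent of positive control median, at least 50; inconclusive = mean below 50 but one replicate at or above 50; inactive = mean and every replicate below 50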;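 also: strain carries kanamycin resistance gene driven by streptokinase promoter and grows in 40 µg/ml kanamycin; loss of luminescence reflects streptokinase promoter inhibition or plain growth inhibition; 0% = median of DMSO wells and 100% = positive control at its reference dose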
Calb FLC: C. albicans growth inhibition with fluconazole, primary screen, CaCi-2 strain, Alamar Blue fluorescence; C. albicans CaCi-2 (fluconazole-resistant clinical isolate) + fluconazole, 48 h; growth inhibition, % (concentration not given with the values); 300,000 compounds, 0.57% hits; AID 1979, 2009;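 active = growth inhibition above about 58% in most replicates, limit read from the data, passing the limit was not always enough; inconclusive = exactly half the replicates above a set limit; inactive = most replicates below a set limit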;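 also: all wells also contain fluconazole at 8 µg/ml as a sub-toxic cotreatment; 0% = median of DMSO wells and 100% = median of geldanamycin control wells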
* hit, by the source's call; u = inconclusive; x = no result shown. Only some compounds are listed: those with a hit (about 5.7% of all), similar ones and a draw of the others.

SMILES | Mdm2-MdmX inh | CSC inhib | T cruzi inh | Beta apoptosis | SKKanGAS inh | Calb FLC
Cc1ccc(C2=NN(C(=O)c3cccs3)C(c3ccccc3O)C2)cc1 (stereo not given) | 25 | 2 | 64* | 9 | 1 | 26
CCCCC(CC)C(=O)Oc1ccc(O)c(C(C)(C)C)c1 (stereo not given) | -11 | -6 | -9 | 13 | 61* | 29
COc1ccc(C(=O)c2cc([N+](=O)[O-])ccc2N2CCN(C)CC2)cc1 | 49 | 48 | -52 | 1 | 2 | 3
COc1cc(-c2noc(C)c2C(=O)NCCc2ccccc2)cc(OC)c1OC | 20 | -18 | x | -4 | x | x
O=C(NCCc1ccccc1)/C(=C\c1cccc([N+](=O)[O-])c1)NC(=O)c1ccco1 | 22 | 16 | 0 | x | 14 | 3
CCN(CC)C(=O)Cn1c(=O)n(-c2ccccc2)c(=O)c2c3c(sc21)CCC3 | -11 | -6 | 5 | -3 | 3 | 113*
Cc1ccc(NS(=O)(=O)c2ccc(-c3coc(C)n3)cc2)c(Br)c1 | 18 | -11 | -3 | -4 | 2 | 4
N#Cc1c(NC(=O)c2ccc(Cn3cc(Br)cn3)o2)sc2c1CCCCC2 | -33 | 106* | -10 | -9 | 42 | -1
Cc1ccc(-c2nc3ncccc3o2)cc1NC(=O)c1ccc([N+](=O)[O-])o1 | 44 | 75 | 49 | 27 | 32 | -11
CCCCCC(=O)Cc1cc(O)cc2c1C(=O)Oc1cc(O)c(C(=O)O)c(CCCCC)c1O2 | -1 | 51 | -12 | -3 | 71* | -6
COc1ccc(C(=O)c2ccc([N+](=O)[O-])cc2Cl)cc1 | 7 | 15 | 60* | 2 | -10 | -1
CC(NC(=O)c1cccc(Cn2cc([N+](=O)[O-])cn2)c1)c1ccc(C(C)(C)C)cc1 (stereo not given) | 24 | 3 | 55* | 3 | 1 | -29
COc1cccc(COC(=O)c2cc(=O)[nH]c3ccc(S(=O)(=O)N4CCOCC4)cc23)c1OC | 0 | x | -8 | -5 | -4 | 2
Cc1cc(C)n(-c2nc(NCCCN(C)C)c3c4c(sc3n2)COC(C)(C)C4)n1 | 29 | 13 | 7 | -2 | 6 | -32
CC(C)(C)CN1CCN(CCCc2ccccc2)C(CCO)C1 (stereo not given) | 20 | 4 | 26 | 6 | 5 | -3
Cn1c(=O)c(C(=O)NNC(=O)c2ccccc2Br)c(O)c2ccccc21 | 46 | -1 | -3 | 5 | 75* | 1
Cc1cccc(Nc2n[nH]c(C)c2[N+](=O)[O-])c1 | -218 | -11 | -1 | -1 | 2 | -5
CC(Sc1nnc(Nc2ccccc2F)s1)C(=O)NC1CC1 (stereo not given) | -5 | 17 | x | 10 | x | x
CN(Cc1cnn(Cc2ccccc2)c1)C(=O)c1cccc(S(=O)(=O)N2CCOCC2)c1 | 38 | x | x | 16 | x | x
CCCNC1=C(N(C(C)=O)c2cccc(F)c2)C(=O)c2ccccc2C1=O | x | 102* | 55* | 126* | 12 | 1
CCCN1CCN(CCCNC(=S)Nc2ccc3nc(N4CCN(CC)CC4)cc(C)c3c2)CC1 | 29 | 44 | -15 | -4 | 2 | -1
COCCNc1nc(-c2cc(C)n(CCc3ccc(OC)cc3)c2C)cs1 | -1 | 3 | 60* | 1 | -5 | -25
O=C(Cn1c(NCCCO)nc2ccccc21)c1ccc(Cl)cc1 | 18 | 21 | 12 | 6 | -6 | 0
N#Cc1c(-c2ccc(Cl)cc2)cc(-c2ccccc2)nc1SCC(=O)O | 16 | 32 | 7 | 3 | 29 | 88*
Cc1cc(Cl)cc(Cl)c1OCCN1CCCC1 | -11 | -1 | 48 | x | -6 | -8
SMILES | Mdm2-MdmX inh | CSC inhib | T cruzi inh | Beta apoptosis | SKKanGAS inh | Calb FLC
O=Nc1c(O)c2ccccc2c2ccccc12 | x | 122* | -8 | 109* | 66* | 94*
Cc1nn(C)cc1-c1cc(C(=O)O)c2ccccc2n1 | 4 | -11 | -4 | -2 | -4 | 4
CCOC(=O)c1[nH]cnc1C(=O)Nc1ccc([N+](=O)[O-])cc1 | 10 | 10 | 3 | 8 | 7 | 1
CC[C@H]1OC(=O)[C@H](C)[C@@H](O[C@H]2C[C@@](C)(OC)[C@@H](O)[C@H](C)O2)[C@H](C)[C@@H](O[C@@H]2O[C@H](C)C[C@H](N(C)C)[C@H]2O)[C@](C)(O)C[C@@H](C)C(=O)[C@H](C)[C@@H](O)[C@]1(C)O | x | 5 | -5 | -2 | 102* | x
Oc1ccc(NC(=S)N=Nc2c(O)[nH]c3ccccc23)cc1 | 36 | 12 | -35 | 3 | 7 | -1
CC(O)CNc1nc2sc3c(c2c(=O)n1Cc1ccco1)CCCCC3 (stereo not given) | -25 | 57 | 3 | 91* | 25 | -19
CCc1ccc(C2C(C#N)=C(N)C(C#N)(C#N)C3=CCC(C(C)(C)C)CC32)cc1 (stereo not given) | 25 | 14 | 50 | 4 | 85* | 12
CCc1nccn1CCC(=O)N1CCCC(N2CCN(c3cccc(Cl)c3)CC2)C1 (stereo not given) | -13 | 25 | 7 | -3 | 8 | -17
O=[N+]([O-])c1ccccc1/C=N/N1CCN(c2ccncc2S(=O)(=O)N2CCCCC2)CC1 | 26 | 4 | 76* | 9 | 19 | 11
Cc1nc(-c2ccccn2)nc(SCC(=O)N2CCOCC2)c1Cl | 11 | -1 | -8 | -7 | 1 | 0
O=S(=O)(Cc1ccc(Cl)cc1)N1CCN(Cc2ccccc2)CC1 | 21 | -6 | 6 | 3 | x | 125*
O=[N+]([O-])c1ccc(CSc2ccc(S(=O)(=O)N3CCCC3)cn2)cc1 | -3 | x | x | 7 | x | x
COc1ccc(C2CC(c3ccccc3)=NN2C(=O)COC(=O)c2nc3nc(C)cc(C)n3n2)cc1 (stereo not given) | -6 | -26 | 70* | -3 | 12 | -6
Cc1ccccc1C(=O)O/N=C(\N)c1ccc([N+](=O)[O-])cc1 | 35 | -9 | 7 | 0 | 2 | 3
CN(C)C(=O)c1cn(-c2ccccc2)nc1-c1cccs1 | 11 | -7 | 0 | -5 | 3 | 106*
CN(C)S(=O)(=O)c1ccc(Cl)c(C(=O)Nc2ccccc2[N+](=O)[O-])c1 | 11 | 11 | -20 | 0 | 3 | 6
CCCOc1ccc(C(=O)NNC(=S)NC(=O)c2ccccc2)cc1 | 48 | 47 | 19 | 28 | 107* | 71
Oc1ccccc1-c1nc(NCCN2CCOCC2)c2ccccc2n1 | 45 | 25 | 31 | 9 | -8 | 57
COc1ccc(NS(=O)(=O)c2ccc(O)c(NC(=O)c3cc4c(C)nn(-c5ccc(F)cc5)c4s3)c2)cc1 | 22 | 114* | -6 | 12 | 109* | -8
CCOC(=O)c1cnc(-n2nc(C)cc2C)nc1NNc1cc(-c2ccccc2)nc(C)n1 | 45 | x | 49 | x | 103* | -19
COC(=O)c1c(C)[nH]c(C(=O)OCC(=O)N(CC(C)C)c2c(N)n(Cc3ccccc3)c(=O)[nH]c2=O)c1C | 23 | -6 | 1 | 1 | 67* | -7
